Results published in ChEMBL document CHEMBL2424582, “Structure-kinetic relationships--an overlooked parameter in hit-to-lead optimization: a case of cyclopentylamines as chemokine receptor 2 antagonists” (J Med Chem, 2013).

Key:
[1] = molecular target: T1, C-C chemokine receptor type 2 (Homo sapiens, UniProt P41597); assay: Displacement of [125I]-CCL2 from human CCR2 receptor expressed in human U2OS cell membranes
In short: (§1)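 Membranes from U2OS cells stably expressing human CCR2 were used in a ¹²⁵I-CCL2 displacement binding assay. The cells were grown at 37 °C, 5% CO₂ in McCoy's 5a with 10% FCS plus G418, hygromycin and zeocin selection. Ki was derived from IC₅₀ by the Cheng–Prusoff equation. Weak binders are reported as percent displacement at 1 μM. n = 3.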
Target sequence in this assay (P41597 whole entry): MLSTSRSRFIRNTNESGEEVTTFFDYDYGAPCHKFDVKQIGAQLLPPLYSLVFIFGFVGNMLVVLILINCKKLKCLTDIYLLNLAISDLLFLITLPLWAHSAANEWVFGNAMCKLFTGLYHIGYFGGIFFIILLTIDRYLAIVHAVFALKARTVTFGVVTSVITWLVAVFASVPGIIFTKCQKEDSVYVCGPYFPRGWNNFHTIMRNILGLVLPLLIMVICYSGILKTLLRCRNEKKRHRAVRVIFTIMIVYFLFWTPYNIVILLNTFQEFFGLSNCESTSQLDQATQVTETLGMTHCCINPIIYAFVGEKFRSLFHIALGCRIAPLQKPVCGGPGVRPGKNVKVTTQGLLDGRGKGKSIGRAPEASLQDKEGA

[2] = molecular target: T1, C-C chemokine receptor type 2; assay: Displacement of [3H]INCB3344 from human CCR2 receptor expressed in human U2OS cell membrane assessed as residence time
Target sequence in this assay (P41597 whole entry, looked up): as the sequence (P41597 whole entry) above

[3] = molecular target: T1, C-C chemokine receptor type 2; assay: Displacement of [3H]INCB3344 from human CCR2 receptor expressed in human U2OS cell membrane assessed as kinetic rate index at Ki by dual-point competition association assay relative to control
Target sequence in this assay (P41597 whole entry, looked up): as the sequence (P41597 whole entry) above

[4] = molecular target: T1, C-C chemokine receptor type 2; assay: Displacement of [125I]-CCL2 from human CCR2 receptor expressed in human U2OS cell membrane at 1 uM relative to control; assay type: cell membranes; in short: as §1
Target sequence in this assay (P41597 whole entry, looked up): as the sequence (P41597 whole entry) above

SMILES | Ki [1] [nM] | TIME [2] [h] | Ratio [3] | inhibition [4] [%]
CC(C)[C@]1(C(=O)NCc2cc(C(F)(F)F)cc(C(F)(F)F)c2)CC[C@@H](NC2CCc3cc(Cl)ccc32)C1 (some centres undefined) | 18 | 0.933 | 1.1 | 
CC(C)[C@]1(C(=O)NCc2cc(C(F)(F)F)cc(C(F)(F)F)c2)CC[C@@H](NC2CCc3c(C#N)cccc32)C1 (some centres undefined) | 70 |  | 0.8 | 
COc1cccc2c1CCCC2N[C@@H]1CC[C@@](C(=O)NCc2cc(C(F)(F)F)cc(C(F)(F)F)c2)(C(C)C)C1 (some centres undefined) | 27 |  | 0.7 | 
CC(C)[C@]1(C(=O)NCc2cc(C(F)(F)F)cc(C(F)(F)F)c2)CC[C@@H](NCCCc2ccccc2)C1 | 134 |  |  | 
CC(C)[C@]1(C(=O)NCc2cc(C(F)(F)F)cc(C(F)(F)F)c2)CC[C@@H](NC2CCc3cc(F)ccc32)C1 (some centres undefined) |  |  |  | 30
CC(C)[C@]1(C(=O)NCc2cc(C(F)(F)F)cc(C(F)(F)F)c2)CC[C@@H](NC2CCSCC2)C1 | 31 | 0.0717 |  | 
CC(C)[C@]1(C(=O)NCc2cc(C(F)(F)F)cc(C(F)(F)F)c2)CC[C@@H](NCc2ccccc2)C1 | 437 |  |  | 
CC(C)[C@]1(C(=O)NCc2cc(C(F)(F)F)cc(C(F)(F)F)c2)CC[C@@H](NC2CCCc3c(O)cccc32)C1 (some centres undefined) | 35 |  | 0.8 | 
CC(C)[C@]1(C(=O)NCc2cc(C(F)(F)F)cc(C(F)(F)F)c2)CC[C@@H](NC2CCc3cc4c(cc32)OCO4)C1 (some centres undefined) | 6.3 |  | 0.6 | 
CC(C)[C@]1(C(=O)NCc2cc(C(F)(F)F)cc(C(F)(F)F)c2)CC[C@@H](NC2CCCc3ccccc32)C1 (some centres undefined) | 33 | 0.0933 | 0.6 | 
CC(C)[C@]1(C(=O)NCc2cc(C(F)(F)F)cc(C(F)(F)F)c2)CC[C@@H](NC2CCc3cc(Br)ccc32)C1 (stereo in doubt; 22b) [listing 1 of 2 here] | 289 |  |  | 
CC(C)[C@]1(C(=O)NCc2cc(C(F)(F)F)cc(C(F)(F)F)c2)CC[C@@H](NC2CCc3cc(O)ccc32)C1 (some centres undefined) | 29 |  | 0.7 | 
CC(C)[C@]1(C(=O)NCc2cc(C(F)(F)F)cc(C(F)(F)F)c2)CC[C@@H](NC2CCCc3c(C(=O)O)cccc32)C1 (some centres undefined) |  |  |  | 0
CC(C)[C@]1(C(=O)NCc2cc(C(F)(F)F)cc(C(F)(F)F)c2)CC[C@@H](NC2CCc3ccc(C#N)cc32)C1 (some centres undefined) | 54 |  | 0.6 | 
CC(C)[C@]1(C(=O)NCc2cc(C(F)(F)F)cc(C(F)(F)F)c2)CC[C@@H](NC2CCCc3c(Br)cccc32)C1 (some centres undefined) |  |  |  | 48
CC(C)[C@]1(C(=O)NCc2cc(C(F)(F)F)cc(C(F)(F)F)c2)CC[C@@H](NCCc2ccccc2)C1 | 2400 |  |  | 
Cc1cccc2c1CCC2N[C@@H]1CC[C@@](C(=O)NCc2cc(C(F)(F)F)cc(C(F)(F)F)c2)(C(C)C)C1 (some centres undefined) |  |  |  | 26
CC(C)[C@]1(C(=O)NCc2cc(C(F)(F)F)cc(C(F)(F)F)c2)CC[C@@H](NC2CCc3ccccc32)C1 (some centres undefined) | 50 | 0.158 | 0.7 | 
CC(C)[C@]1(C(=O)NCc2cc(C(F)(F)F)cc(C(F)(F)F)c2)CC[C@@H](NC2CCc3c(N)cccc32)C1 (some centres undefined) | 43 |  | 0.8 | 
CC(C)[C@]1(C(=O)NCc2cc(C(F)(F)F)cc(C(F)(F)F)c2)CC[C@@H](NC2CCc3c(O)cccc32)C1 (some centres undefined) | 86 |  | 0.6 | 
CC(C)[C@]1(C(=O)NCc2cc(C(F)(F)F)cc(C(F)(F)F)c2)CC[C@@H](NC2CCCCC2)C1 | 110 | 0.0317 |  | 
CC(C)[C@]1(C(=O)NCc2cc(C(F)(F)F)cc(C(F)(F)F)c2)CC[C@@H](NC2CCOCC2)C1 | 6.8 | 0.04 |  | 

Other lines, results leading:

Ki [1] [nM] | TIME [2] [h] | Ratio [3] | inhibition [4] [%] | SMILES
55 |  | 0.8 |  | Cc1ccc2c(c1)C(N[C@@H]1CC[C@@](C(=O)NCc3cc(C(F)(F)F)cc(C(F)(F)F)c3)(C(C)C)C1)CC2 (some centres undefined)
130 |  |  |  | COc1ccc2c(c1OC)CCC2N[C@@H]1CC[C@@](C(=O)NCc2cc(C(F)(F)F)cc(C(F)(F)F)c2)(C(C)C)C1 (some centres undefined)
6.1 |  | 0.6 |  | COc1ccc2c(c1)CCC2N[C@@H]1CC[C@@](C(=O)NCc2cc(C(F)(F)F)cc(C(F)(F)F)c2)(C(C)C)C1 (some centres undefined)
 |  |  | 28 | CC(C)[C@]1(C(=O)NCc2cc(C(F)(F)F)cc(C(F)(F)F)c2)CC[C@@H](NC2CCc3ccc(Cl)cc32)C1 (some centres undefined)
 | 2.25 |  |  | CC(C)[C@]1(C(=O)NCc2cc(C(F)(F)F)cc(C(F)(F)F)c2)CC[C@@H](NC2CCc3cc(Br)ccc32)C1 (single isomer, unassigned; diastereomer 1) [listing 1 of 2 here]
3.6 |  |  |  | CC(C)[C@]1(C(=O)NCc2cc(C(F)(F)F)cc(C(F)(F)F)c2)CC[C@@H](NC2CCc3cc(Br)ccc32)C1 (single isomer, unassigned; diastereomer 1) [listing 2 of 2 here]
 | 1.57 | 1.1 |  | CC(C)[C@]1(C(=O)NCc2cc(C(F)(F)F)cc(C(F)(F)F)c2)CC[C@@H](NC2CCc3cc(Br)ccc32)C1 (mixture of isomers) [listing 1 of 2 here]
 | 1.28 |  |  | CC(C)[C@]1(C(=O)NCc2cc(C(F)(F)F)cc(C(F)(F)F)c2)CC[C@@H](NC2CCc3cc(Br)ccc32)C1 (stereo in doubt; 22b) [listing 2 of 2 here]
7.2 |  |  |  | CC(C)[C@]1(C(=O)NCc2cc(C(F)(F)F)cc(C(F)(F)F)c2)CC[C@@H](NC2CCc3cc(Br)ccc32)C1 (mixture of isomers) [listing 2 of 2 here]
 |  |  | 30 | COc1cccc2c1CCC2N[C@@H]1CC[C@@](C(=O)NCc2cc(C(F)(F)F)cc(C(F)(F)F)c2)(C(C)C)C1 (some centres undefined)
3.9 |  | 0.7 |  | COc1cc2c(cc1OC)C(N[C@@H]1CC[C@@](C(=O)NCc3cc(C(F)(F)F)cc(C(F)(F)F)c3)(C(C)C)C1)CC2 (some centres undefined)
